Measured values reported in ChEMBL document CHEMBL5500359, “Identification of a new bisindolinone arresting IGROV1 cells proliferation” (Eur J Med Chem, 2024).

Legend:
Colon carcinoma cell [1] = experiment: Cytotoxicity against human Colon carcinoma cells incubated for 48 hrs by SRB assay; format: functional
Outline: (§1)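 NCI-60 five-concentration screen: lines seeded 5×10^3–4×10^4 cells/well depending on line; compound diluted in fresh medium at scalar concentrations 0–100 or 0–1000 μM; 48 h exposure, in situ fixation, sulforhodamine B protein staining, optical density read; GI50, TGI and LC50 per NCI procedures; panel mean = mean graph midpoint.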

[2] = Cytotoxicity against human Leukemia cancer cells incubated for 48 hrs by SRB assay; format: functional; details: Leukemia cell, read-out: LC50 (the source's name)
Outline: (§2)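 NCI DTP five-concentration screen. Cells were seeded at 5 × 10³–4 × 10⁴ cells/well, depending on the line. Compounds were diluted in fresh medium and added at scalar concentrations over 0–1000 µM or 0–100 µM. After 48 h the cells were fixed in situ, stained with sulforhodamine B, and optical density was read. GI50, TGI and LC50 were derived by NCI procedures, and the panel mean is the mean graph midpoint.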

[3] = system: Panel NCI-60 (60 carcinoma cell lines); experiment: Cytostatic activity against human Panel NCI-60 (60 carcinoma cell lines) incubated for 48 hrs by SRB assay; format: functional; outline: as §1
Breast cancer cell line [4] = experiment: Cytostatic activity against human Breast cancer cells incubated for 48 hrs by SRB assay; format: functional; outline: as §1
Renal cancer cell line [5] = experiment: Cytostatic activity against human Renal cancer cells incubated for 48 hrs by SRB assay; format: functional; outline: as §1
Ovarian cancer cell line [6] = experiment: Cytostatic activity against human Ovarian cancer cells incubated for 48 hrs by SRB assay; format: functional; outline: as §1
Melanoma cell line [7] = experiment: […] against human Melanoma cells incubated for 48 hrs by SRB assay; format: functional; details: read-out: LC50 (the source's name); outline: as §2
CNS carcinoma cell [8] = experiment: Cytostatic activity against human CNS carcinoma cells incubated for 48 hrs by SRB assay; format: functional; outline: as §1
Colon carcinoma cell [9] = experiment: Cytostatic activity against human Colon carcinoma cells incubated for 48 hrs by SRB assay; format: functional; outline: as §1
[10] = Cytostatic activity against human Leukemia cancer cells incubated for 48 hrs by SRB assay; format: functional, Leukemia cell; outline: as §1
[11] = system: Panel NCI-60 (60 carcinoma cell lines); experiment: Cell growth inhibition of human Panel NCI-60 (60 carcinoma cell lines) incubated for 48 hrs by SRB assay; format: functional; outline: as §1
Breast cancer cell line [12] = experiment: Cell growth inhibition of human Breast cancer cells incubated for 48 hrs by SRB assay; format: functional; details: read-out: LC50 (the source's name); outline: as §2
Prostatic carcinoma cell = experiment: Cell growth inhibition of human Prostate carcinoma cells incubated for 48 hrs by SRB assay; format: functional; outline: as §1
Renal cancer cell line [13] = experiment: Cell growth inhibition of human Renal cancer cells incubated for 48 hrs by SRB assay; format: functional; outline: as §1
Melanoma cell line [14] = experiment: Cell growth inhibition of human Melanoma cells incubated for 48 hrs by SRB assay; format: functional; outline: as §1
CNS carcinoma cell [15] = experiment: Cell growth inhibition of human CNS carcinoma cells incubated for 48 hrs by SRB assay; format: functional; outline: as §1
[16] = Cell growth inhibition of human Leukemia cancer cells incubated for 48 hrs by SRB assay; format: functional; outline: as §1
NSCLC = experiment: Cell growth inhibition of human NSCLC cells incubated for 48 hrs by SRB assay; format: functional; outline: as §1
Ovarian cancer cell line [17] = experiment: Cytotoxicity against human Ovarian cancer cells incubated for 48 hrs by SRB assay; format: functional; outline: as §1
Breast cancer cell line [18] = experiment: Cytotoxicity against human Breast cancer cells incubated for 48 hrs by SRB assay; format: functional; outline: as §1

Row | Compound | GI (Colon carcinoma cell [1]) [µM] | CC50 [2] [µM] | GI [3] [µM] | TGI (Breast cancer cell line [4]) [µM] | GI (Renal cancer cell line [5]) [µM] | TGI (Ovarian cancer cell line [6]) [µM] | CC50 (Melanoma cell line [7]) [µM] | GI (CNS carcinoma cell [8]) [µM] | TGI (Colon carcinoma cell [9]) [µM] | GI [10] [µM] | GI50 [11] [µM] | CC50 (Breast cancer cell line [12]) [µM] | GI (Prostatic carcinoma cell) [µM] | GI50 (Renal cancer cell line [13]) [µM] | GI (Melanoma cell line [14]) [µM] | GI50 (CNS carcinoma cell [15]) [µM] | GI50 [16] [µM] | GI (NSCLC) [µM] | GI (Ovarian cancer cell line [17]) [µM] | GI (Breast cancer cell line [18]) [µM]
1 | COc1cc2c(/C=C3/C(=O)N(C)c4cc5c(cc43)/C(=C\c3c(Cl)[nH]c4cc(C)c(OC)cc34)C(=O)N5C)c(Cl)[nH]c2cc1C | 9.77 | 42.7 | 7.59 | 10 | 7.24 | 10.7 | 6.46 | 7.76 | 4.17 | 5.37 | 2.04 | 24.6 | 1.82 | 1.95 | 2.34 | 1.82 | 1.2 | 2.19 | 45.71 | 33.11
2 | COc1ccc2c(c1)/C(=C\c1cc(C(C)(C)C)cc(/C=C3/C(=O)N(C)c4ccc(OC)cc43)c1O)C(=O)N2C | 16.98 | 100 | 6.61 | 6.17 | 8.32 | 7.24 | 3.98 | 4.9 | 4.79 | 20.42 | 2.24 | 2.24 | 3.09 | 2.51 | 1.86 | 1.91 | 2.82 | 2.34 | 28.18 | 36.31
3 | COc1cc2c(c(OC)c1OC)C(=Cc1cc(C(C)(C)C)cc(/C=C3\C(=O)Nc4cc(OC)c(OC)c(OC)c43)c1O)C(=O)N2 | 8.13 | 60.3 | 4.37 | 4.9 | 4.9 | 5.13 | 3.63 | 3.31 | 3.89 | 6.03 | 1.95 | 1.86 | 1.91 | 2.19 | 1.82 | 1.62 | 2.19 | 1.95 | 25.12 | 50.12
